Experimental data: ChEMBL document CHEMBL5252534, “Discovery of a Noncovalent, Mutant-Selective Epidermal Growth Factor Receptor Inhibitor” (J Med Chem, 2016)
pIC50, pKi: −log10 of the molar value. Converted amounts (≈) assume the structure as drawn. The source made the active and inactive calls. The rule behind the calls is not given here.

Legend:
[1] = Aqueous kinetic solubility of compound in PBS buffer at pH 7.4 at 100 uM incubated for 24 hrs by LC/CLND analysis; type: physicochemical; settings: read-out: Kinetic_solubility
Summary of the method: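 Kinetic aqueous solubility measured at pH 7.4.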

[2] = Apparent permeability across apical to basolateral side in dog MDCK cells; type: ADME, cell-based, Canis lupus familiaris
[3] = molecular target: T1, Epidermal growth factor receptor (Homo sapiens, UniProt P00533, L858R/T790M); experiment: Inhibition of human EGFR T790M/L858R double mutant assessed as apparent inhibition constant using Fl-EEPLYWSFPAKKK-CONH2 as peptide substrate preincubated for 30 mins followed by addition of substrate and measured after 30 mins by Morrison plot analysis; settings: read-out: Ki(app)
[4] = molecular target: Epidermal growth factor receptor (Homo sapiens, UniProt P00533, L858R); experiment: Inhibition of human EGFR L858R mutant assessed as apparent inhibition constant using Fl-EEPLYWSFPAKKK-CONH2 peptide as substrate preincubated for 30 mins followed by addition of substrate and measured after 30 mins by Morrison plot analysis; settings: read-out: Ki(app)
Summary of the method: (§1)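 Biochemical kinase Ki determination; reported values are geometric means of at least two independent experiments.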

[5] = molecular target: T2, Epidermal growth factor receptor (Homo sapiens, UniProt P00533); experiment: Inhibition of wild type human EGFR assessed as apparent inhibition constant using Fl-EEPLYWSFPAKKK-CONH2 as substrate preincubated for 30 mins followed by addition of substrate and measured after 30 mins by Morrison plot analysis; settings: read-out: Ki(app)
[6] = molecular target: T3, Epidermal growth factor receptor (Homo sapiens, UniProt P00533, 746-750DEL/T790M); experiment: Inhibition of human EGFR T790M/del (746 to 750 residues) mutant assessed as apparent inhibition constant using Fl-EEPLYWSFPAKKK-CONH2 peptide as substrate preincubated for 30 mins followed by addition of substrate and measured after 30 mins by Morrison plot analysis; settings: read-out: Ki(app); summary of the method: as §1
[7] = molecular target: T4, Epidermal growth factor receptor (Homo sapiens, UniProt P00533, 746-750DEL); experiment: Inhibition of human EGFR del (746 to 750) mutant assessed as apparent inhibition constant using Fl-EEPLYWSFPAKKK-CONH2 as substrate preincubated for 30 mins followed by addition of substrate and measured after 30 mins by Morrison plot analysis; settings: read-out: Ki(app); summary of the method: as §1
[8] = molecular target: T1, Epidermal growth factor receptor; type: cell-based, NCI-H1975
[9] = molecular target: T3, Epidermal growth factor receptor; type: cell-based, PC-9/ER1
[10] = Clearance in human liver microsomes; type: ADME, Microsome
Summary of the method: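 Incubation with human liver microsomes; intrinsic clearance scaled to predicted hepatic clearance as Clhep = (Q × Clint)/(Q + Clint), where Q is liver blood flow.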

[11] = molecular target: T2, Epidermal growth factor receptor; experiment: Inhibition of EGFR autophosphorylation in human NCI-H292 cells harboring harboring wild type EGFR preincubated for 60 mins followed by EGF stimulation and measured after 8 mins by SULFO-TAG based electrochemiluminescent assay; type: cell-based
Target sequence in this assay (P00533 25-1210 limits assumed, stated change not applied): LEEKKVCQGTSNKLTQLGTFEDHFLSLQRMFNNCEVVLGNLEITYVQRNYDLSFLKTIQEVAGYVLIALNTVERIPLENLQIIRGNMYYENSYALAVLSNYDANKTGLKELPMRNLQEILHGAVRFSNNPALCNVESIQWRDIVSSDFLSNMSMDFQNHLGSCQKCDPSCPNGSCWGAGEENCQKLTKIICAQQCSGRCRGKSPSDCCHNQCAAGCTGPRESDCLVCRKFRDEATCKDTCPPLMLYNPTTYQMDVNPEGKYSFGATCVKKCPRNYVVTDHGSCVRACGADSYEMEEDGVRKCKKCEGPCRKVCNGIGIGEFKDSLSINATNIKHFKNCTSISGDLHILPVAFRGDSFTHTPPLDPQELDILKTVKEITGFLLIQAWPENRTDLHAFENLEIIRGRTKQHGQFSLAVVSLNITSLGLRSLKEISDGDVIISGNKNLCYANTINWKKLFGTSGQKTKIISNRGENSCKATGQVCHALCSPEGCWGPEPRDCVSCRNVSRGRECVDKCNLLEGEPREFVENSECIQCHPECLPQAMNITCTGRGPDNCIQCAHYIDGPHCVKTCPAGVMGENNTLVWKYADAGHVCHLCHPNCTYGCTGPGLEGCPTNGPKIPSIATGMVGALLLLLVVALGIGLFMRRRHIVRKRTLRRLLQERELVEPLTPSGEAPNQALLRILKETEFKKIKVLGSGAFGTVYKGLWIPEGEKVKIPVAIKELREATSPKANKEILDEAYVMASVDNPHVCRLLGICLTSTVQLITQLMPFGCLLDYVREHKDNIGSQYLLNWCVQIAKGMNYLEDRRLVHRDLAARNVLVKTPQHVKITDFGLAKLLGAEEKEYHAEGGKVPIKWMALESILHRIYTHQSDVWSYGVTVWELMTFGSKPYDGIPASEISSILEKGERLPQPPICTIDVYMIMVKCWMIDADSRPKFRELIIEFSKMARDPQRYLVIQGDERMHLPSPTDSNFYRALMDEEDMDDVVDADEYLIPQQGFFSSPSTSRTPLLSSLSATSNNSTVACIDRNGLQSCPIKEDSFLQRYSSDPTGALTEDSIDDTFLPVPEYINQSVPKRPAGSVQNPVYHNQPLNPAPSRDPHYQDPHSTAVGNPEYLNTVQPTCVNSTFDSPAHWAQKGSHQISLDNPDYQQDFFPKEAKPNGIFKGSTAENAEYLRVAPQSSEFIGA

[12] = Clearance in human hepatocyte; type: ADME, cell-based; settings: hepatocytes
Summary of the method: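 Cryopreserved human hepatocytes used; intrinsic clearance converted to predicted hepatic clearance as (Q × Clint)/(Q + Clint) using liver blood flow Q.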

[13] = molecular target: T4, Epidermal growth factor receptor; type: cell-based, PC-9
Plasma [14] = experiment: Time during which free plasma concentration exceeds IC50 for inhibition of human EGFR T790M/L858R double mutant autophosphorylation in human NCI-H1975 cells xenografted in SCID mouse at 100 mg/kg, po
[15] = tested on: Epidermal growth factor receptor (Homo sapiens), P00533 [L858R,T790M]; experiment: In vivo inhibition of EGFR L858R/T790M double mutant in SCID mouse xenografted with human NCI-H1975 cells assessed as reduction in ERK1/2 phosphorylation at 100 mg/kg, po and measured after 16 hrs by MSD assay; type: functional, organism-based
Summary of the method: (§2)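 H1975 tumor-bearing mice given a single oral dose of 50 or 100 mg/kg; tumors collected at set times; phospho-EGFR, ERK and AKT measured by MSD immunoassay; four animals per group, individual animals plotted.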

Plasma [16] = experiment: Time during which free plasma concentration exceeds IC50 for inhibition of human EGFR T790M/L858R double mutant autophosphorylation in human NCI-H1975 cells xenografted in SCID mouse at 50 mg/kg, po
[17] = tested on: Epidermal growth factor receptor (Homo sapiens), P00533 [L858R,T790M]; experiment: In vivo inhibition of EGFR L858R/T790M double mutant in SCID mouse xenografted with human NCI-H1975 cells assessed as reduction in AKT phosphorylation at S473 residue at 50 mg/kg, po and measured after 8 hrs by MSD assay; type: functional, organism-based; summary of the method: as §2
[18] = Fraction unbound in SCID mouse plasma at 50 to 100 mg/kg,po and measured upto 16 hrs by LC-MS assay; type: ADME, organism-based; settings: in vivo, dose 50-100 mg/kg
[19] = Oral bioavailability in dog at 2 mg/kg; type: ADME, organism-based, Canis lupus familiaris; settings: in vivo
Summary of the method: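 Dog dosed orally at 2 mg kg−1 as a suspension in MCT; bioavailability compared against iv dosing at 1 mg kg−1 in ethanol/PEG/water.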

[20] = tested on: Epidermal growth factor receptor (Homo sapiens), P00533 [L858R,T790M]; experiment: In vivo inhibition of EGFR L858R/T790M double mutant in SCID mouse xenografted with human NCI-H1975 cells assessed as reduction in ERK1/2 phosphorylation at 50 mg/kg, po and measured after 8 hrs by MSD assay; type: functional, organism-based; summary of the method: as §2
[21] = tested on: Epidermal growth factor receptor (Homo sapiens), P00533 [L858R,T790M]; experiment: In vivo inhibition of EGFR L858R/T790M double mutant in SCID mouse xenografted with human NCI-H1975 cells assessed as reduction in EGFR L858R/T790M double mutant phosphorylation at Y1068 residue at 100 mg/kg, po and measured after 16 hrs by MSD assay; type: functional, organism-based; summary of the method: as §2
[22] = tested on: Epidermal growth factor receptor (Homo sapiens), P00533 [L858R,T790M]; experiment: In vivo inhibition of EGFR L858R/T790M double mutant in SCID mouse xenografted with human NCI-H1975 cells assessed as reduction in AKT phosphorylation at S473 residue at 100 mg/kg, po and measured after 16 hrs by MSD assay; type: functional, organism-based; summary of the method: as §2
[23] = Volume of distribution at steady state in dog at 1 mg/kg,iv; type: ADME, organism-based, Canis lupus familiaris; settings: in vivo, read-out: Vdss
Summary of the method: (§3)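 Single intravenous dose as a solution in 10/35/55 ethanol/PEG/water (mouse 5 mg kg−1; dog 1 mg kg−1); plasma clearance and steady-state volume of distribution derived from the plasma profile.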

PC-9 = experiment: Antiproliferative activity against human PC-9 cells harboring harboring EGFR del (746 to 750) mutant assessed as reduction in cell viability; type: functional, cell-based
NCI-H1975 = experiment: Antiproliferative activity against human NCI-H1975 cells harboring harboring EGFR L858R/T790M double mutant assessed as reduction in cell viability; type: functional, cell-based
[24] = tested on: Epidermal growth factor receptor (Homo sapiens), P00533 [L858R,T790M]; experiment: In vivo inhibition of EGFR L858R/T790M double mutant in SCID mouse xenografted with human NCI-H1975 cells assessed as reduction in EGFR L858R/T790M double mutant phosphorylation at Y1068 residue at 50 mg/kg, po and measured after 8 hrs by MSD assay; type: functional, organism-based; summary of the method: as §2
[25] = Clearance in dog plasma at 1 mg/kg,iv; type: ADME, organism-based, Canis lupus familiaris; summary of the method: as §3
[26] = Oral bioavailability in mouse at 25 mg/kg; type: ADME, organism-based; settings: in vivo
Summary of the method: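 Mouse dosed orally at 25 mg kg−1 as a solution in corn oil; bioavailability compared against the iv arm (5 mg kg−1 in ethanol/PEG/water).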

[27] = Clearance in mouse plasma at 5 mg/kg,iv; type: ADME, organism-based; summary of the method: as §3
[28] = Volume of distribution at steady state in mouse at 5 mg/kg,iv; type: ADME, organism-based; settings: in vivo, read-out: Vdss; summary of the method: as §3

Sequence of Epidermal growth factor receptor (Homo sapiens, UniProt P00533, L858R) (P00533 25-1210 L858R limits assumed): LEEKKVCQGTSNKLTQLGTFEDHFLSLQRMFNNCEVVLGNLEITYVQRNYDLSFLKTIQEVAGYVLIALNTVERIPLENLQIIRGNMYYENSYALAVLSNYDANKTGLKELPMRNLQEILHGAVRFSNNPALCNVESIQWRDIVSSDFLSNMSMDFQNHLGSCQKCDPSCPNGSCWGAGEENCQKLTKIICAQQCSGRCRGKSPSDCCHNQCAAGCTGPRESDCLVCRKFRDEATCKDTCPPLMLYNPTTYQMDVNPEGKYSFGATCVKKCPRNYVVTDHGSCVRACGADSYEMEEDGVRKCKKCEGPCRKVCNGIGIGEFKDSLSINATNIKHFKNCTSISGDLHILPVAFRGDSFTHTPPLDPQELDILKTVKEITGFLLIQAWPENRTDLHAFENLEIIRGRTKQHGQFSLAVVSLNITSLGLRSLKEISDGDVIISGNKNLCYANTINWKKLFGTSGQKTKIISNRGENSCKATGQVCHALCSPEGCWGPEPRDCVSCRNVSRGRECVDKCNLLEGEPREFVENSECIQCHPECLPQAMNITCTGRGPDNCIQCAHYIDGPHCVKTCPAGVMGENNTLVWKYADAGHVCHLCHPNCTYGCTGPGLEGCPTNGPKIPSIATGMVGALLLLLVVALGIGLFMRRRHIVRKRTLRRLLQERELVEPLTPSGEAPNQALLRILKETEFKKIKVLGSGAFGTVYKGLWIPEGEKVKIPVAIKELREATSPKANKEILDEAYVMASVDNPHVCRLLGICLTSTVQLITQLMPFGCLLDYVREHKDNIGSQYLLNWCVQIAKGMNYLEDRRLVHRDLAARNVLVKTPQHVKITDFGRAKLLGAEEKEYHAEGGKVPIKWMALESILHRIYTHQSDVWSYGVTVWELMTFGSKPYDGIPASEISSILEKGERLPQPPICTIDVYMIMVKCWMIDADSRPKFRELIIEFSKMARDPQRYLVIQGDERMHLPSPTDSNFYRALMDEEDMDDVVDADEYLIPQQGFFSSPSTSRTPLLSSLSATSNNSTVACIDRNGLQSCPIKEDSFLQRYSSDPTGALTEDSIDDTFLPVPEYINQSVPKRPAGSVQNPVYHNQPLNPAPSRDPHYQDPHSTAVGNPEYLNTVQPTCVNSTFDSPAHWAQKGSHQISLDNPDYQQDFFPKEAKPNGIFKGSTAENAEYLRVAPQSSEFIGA
Sequence of Epidermal growth factor receptor (Homo sapiens), P00533 [L858R,T790M] (P00533 whole entry T790M/L858R, looked up): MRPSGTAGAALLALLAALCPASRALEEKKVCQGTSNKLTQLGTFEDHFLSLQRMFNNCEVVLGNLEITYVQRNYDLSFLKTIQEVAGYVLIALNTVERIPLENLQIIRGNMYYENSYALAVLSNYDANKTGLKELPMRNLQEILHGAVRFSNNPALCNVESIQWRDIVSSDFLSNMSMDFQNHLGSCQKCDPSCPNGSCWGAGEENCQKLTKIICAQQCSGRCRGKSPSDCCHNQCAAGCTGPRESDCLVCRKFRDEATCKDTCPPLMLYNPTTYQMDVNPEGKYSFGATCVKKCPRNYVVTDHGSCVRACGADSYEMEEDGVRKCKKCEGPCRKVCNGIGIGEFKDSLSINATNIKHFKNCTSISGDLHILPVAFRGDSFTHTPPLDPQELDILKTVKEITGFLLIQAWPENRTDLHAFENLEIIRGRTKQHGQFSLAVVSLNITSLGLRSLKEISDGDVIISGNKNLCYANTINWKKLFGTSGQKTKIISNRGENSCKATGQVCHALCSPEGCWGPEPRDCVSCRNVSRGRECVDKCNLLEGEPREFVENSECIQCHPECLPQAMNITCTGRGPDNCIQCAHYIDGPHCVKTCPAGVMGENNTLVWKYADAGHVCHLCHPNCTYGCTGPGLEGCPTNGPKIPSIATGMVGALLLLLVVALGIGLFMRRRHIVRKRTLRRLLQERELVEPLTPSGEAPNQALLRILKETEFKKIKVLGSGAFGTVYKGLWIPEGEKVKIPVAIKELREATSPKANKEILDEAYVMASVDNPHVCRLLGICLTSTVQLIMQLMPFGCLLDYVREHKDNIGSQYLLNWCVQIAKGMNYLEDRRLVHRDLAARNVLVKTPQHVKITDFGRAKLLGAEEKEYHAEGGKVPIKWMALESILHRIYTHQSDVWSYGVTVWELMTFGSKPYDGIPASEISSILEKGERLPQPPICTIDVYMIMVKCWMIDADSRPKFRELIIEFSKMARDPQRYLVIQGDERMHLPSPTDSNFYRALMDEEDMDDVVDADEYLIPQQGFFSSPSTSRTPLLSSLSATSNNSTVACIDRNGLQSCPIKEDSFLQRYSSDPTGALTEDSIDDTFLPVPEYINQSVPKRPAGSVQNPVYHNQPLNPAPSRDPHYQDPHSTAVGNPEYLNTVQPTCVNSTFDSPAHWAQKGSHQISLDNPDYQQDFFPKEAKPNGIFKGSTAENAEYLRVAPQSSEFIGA
T1 sequence (P00533 25-1210 T790M/L858R limits assumed): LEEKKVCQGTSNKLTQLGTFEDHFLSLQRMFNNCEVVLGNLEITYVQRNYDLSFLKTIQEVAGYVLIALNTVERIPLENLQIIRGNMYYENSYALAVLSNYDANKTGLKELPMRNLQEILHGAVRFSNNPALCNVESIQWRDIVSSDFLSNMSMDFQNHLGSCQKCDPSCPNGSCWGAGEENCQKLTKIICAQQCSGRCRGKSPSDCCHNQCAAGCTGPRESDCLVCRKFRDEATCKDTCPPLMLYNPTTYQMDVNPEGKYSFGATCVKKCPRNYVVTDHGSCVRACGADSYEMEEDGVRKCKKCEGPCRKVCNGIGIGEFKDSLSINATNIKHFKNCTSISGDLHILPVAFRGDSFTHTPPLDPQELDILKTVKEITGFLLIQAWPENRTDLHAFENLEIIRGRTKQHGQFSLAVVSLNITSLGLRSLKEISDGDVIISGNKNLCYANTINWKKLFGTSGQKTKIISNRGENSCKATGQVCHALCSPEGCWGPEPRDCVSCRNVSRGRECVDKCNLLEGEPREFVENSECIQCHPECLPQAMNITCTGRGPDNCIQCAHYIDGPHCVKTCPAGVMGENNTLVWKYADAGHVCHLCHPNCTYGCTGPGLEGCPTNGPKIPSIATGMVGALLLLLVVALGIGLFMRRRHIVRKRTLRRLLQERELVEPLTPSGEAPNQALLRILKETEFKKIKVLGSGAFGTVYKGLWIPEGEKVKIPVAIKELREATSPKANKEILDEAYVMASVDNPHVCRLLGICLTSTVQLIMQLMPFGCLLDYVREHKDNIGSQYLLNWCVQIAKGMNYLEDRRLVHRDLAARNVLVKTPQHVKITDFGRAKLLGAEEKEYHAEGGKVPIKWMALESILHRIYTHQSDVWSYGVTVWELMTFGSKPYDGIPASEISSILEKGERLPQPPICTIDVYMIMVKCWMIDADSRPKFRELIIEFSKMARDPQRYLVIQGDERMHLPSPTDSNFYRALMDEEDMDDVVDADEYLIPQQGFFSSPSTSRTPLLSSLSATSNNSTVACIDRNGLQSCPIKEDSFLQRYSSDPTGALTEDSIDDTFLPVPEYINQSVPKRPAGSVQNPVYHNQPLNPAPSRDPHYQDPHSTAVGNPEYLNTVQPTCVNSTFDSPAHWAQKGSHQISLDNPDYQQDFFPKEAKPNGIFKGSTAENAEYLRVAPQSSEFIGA

Row | Structure (SMILES) | solubility kinetic at 24 h, 100 µM [1] | Papp A→B [2] | pKi [3] | pKi [4] | pKi [5] | pKi [6] | pKi [7] | pIC50 [8] | pIC50 [9] | CLhep predicted [10] | pIC50 [11] | CLhep predicted [12] | pIC50 [13] | further results
1 | CC(C)n1cc(C(N)=O)c2cnc(Nc3ccnc(-c4cnn(S(=O)(=O)C5CC5)c4)n3)cc21 | < 1 µM | 4.5 ×10⁻⁶ cm/s | 8.96 | 8.39 | 8.11 | 9.46 | 8.92 | – | – | – | – | – | – | –
2 | CC(C)n1nc(N)c2cnc(Nc3ccnc(-c4cnn(S(=O)(=O)C5CC5)c4)n3)cc21 | 2 µM (≈ 0.879 µg/mL) | 16 ×10⁻⁶ cm/s | 9.10 | – | 8.09 | – | – | 7.19 | 7.85 | 13 mL/min/kg | 5.41 | 8.4 mL/min/kg | 7.10 | –
3 | CC[C@H](C)n1nc(N2CC(C(C)(C)O)C2)c2cnc(Nc3ccnc(-c4cnn(S(=O)(=O)C5CC5)c4)n3)cc21 | 2 µM (≈ 1.1 µg/mL) | 8.9 ×10⁻⁶ cm/s | – | – | – | – | – | 7.57 | 8.10 | 3.8 mL/min/kg | 6.66 | 2.7 mL/min/kg | 7.48 | T>IC50 (Plasma [14]): 16 h; inhibition [15]: Active; T>IC50 (Plasma [16]): 8 h; inhibition [17]: Active; Fu [18]: 0.009; bioavailability [19]: 30%; inhibition [20]: Active; inhibition [21]: Active; inhibition [22]: Active; Vd [23]: 6.9 L/kg; pIC50 (PC-9): 6.82; pIC50 (NCI-H1975): 6.44; inhibition [24]: Active; clearance [25]: 13 mL/min/kg; bioavailability [26]: 19%; clearance [27]: 104 mL/min/kg; Vd [28]: 3.4 L/kg
4 | COC1CCN(c2nccc(Nc3cc4c(cn3)c(C(N)=O)nn4C(C)C)n2)CC1 | – | – | – | – | < 7.00 | – | – | – | – | – | – | – | – | –
5 | COC1CCN(c2nccc(Nc3cc4c(cn3)c(C(N)=O)cn4C(C)C)n2)CC1 | 3 µM (≈ 1.23 µg/mL) | 26 ×10⁻⁶ cm/s | 8.28 | 6.44 | 6.78 | 7.57 | 6.49 | – | – | – | – | – | – | –
6 | CC(C)n1nc(N2CC(CO)C2)c2cnc(Nc3ccnc(-c4cnn(S(=O)(=O)C5CC5)c4)n3)cc21 | 3 µM (≈ 1.53 µg/mL) | 8.1 ×10⁻⁶ cm/s | > 9.22 | – | 8.70 | – | – | 7.72 | 8.09 | 10 mL/min/kg | 7.02 | 13 mL/min/kg | 7.55 | –
7 | CC(C)n1cc(C(=O)NC2CCOCC2)c2cnc(Nc3ccnc(-c4cnn(S(=O)(=O)C5CC5)c4)n3)cc21 | 11 µM (≈ 6.06 µg/mL) | 4.6 ×10⁻⁶ cm/s | 8.92 | 8.42 | 8.47 | 8.80 | 8.85 | – | – | – | – | – | – | –
8 | CC(C)c1nn(C(C)C)c2cc(Nc3ccnc(-c4cnn(S(=O)(=O)C5CC5)c4)n3)ncc12 | < 1 µM | 3.9 ×10⁻⁶ cm/s | – | – | > 6.27 | – | – | 5.62 | 6.04 | 8.5 mL/min/kg | < 5.00 | 15 mL/min/kg | 5.52 | –
9 | Cc1nc2cnc(Nc3ccnc(-c4cnn(CC5CC5)c4)n3)cc2n1C(C)C | – | – | 7.47 | – | 5.92 | – | – | – | – | – | – | – | – | –
